The values that follow come from paper PMC9989826 (Cell Reports, 2023).

The subject of experiment [1] is fibrotic WT (C57BL6/J) mice. The experiment in a line: Entresto study: oral treatment of fibrotic WT mice. The format is in vivo, mouse. Particulars: oral 100 mg/kg for 14 days; fibrotic mice vs control. The essentials:
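Male and female WT mice, 10–12 weeks, made fibrotic over 7 weeks by i.p. CCl4 plus either ethanol in drinking water or Western diet. Entresto tablet (49mg/51mg) crushed and resuspended in 0.9% NaCl; valsartan and sacubitril prepared the same way. Dosed orally for 14 days until sacrifice. Portal pressure measured at the end; hepatic Col1a1 mRNA also assessed. Mean ± SEM.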

Experiment [2] has as its system CCl4-intoxicated Nep−/− mice. In words: Captopril or losartan co-treatment of CCl4-intoxicated Nep−/− mice. It is filed as in vivo, mouse. The note with it: losartan 5 mg/kg/day or captopril 4 mg/kg/day for four weeks, vs non-treated fibrotic Nep−/− mice, n = 6. The method, boiled down:
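Nep−/− mice (C57BL/6J background, male and female, 10–12 weeks) exposed to CCl4 at 1L/min three times weekly for four weeks, with phenobarbital 3.0 mg/kg/day in drinking water. Losartan or captopril co-treatment ran through the same four weeks. Sirius red-stained sections scored by morphometry; portal pressure recorded in mm Hg; hepatic Col1a1 mRNA by qPCR. Mean ± SEM.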

For experiment [3], the system named is primary mouse HSC (WT and Nep−/−). In words: mRNA expression. It is filed as cell-based. The note with it: NPY 1 nM, 24 h.
The test system is the same in experiment [4]. The experiment in a line: Collagen gel contraction assay. Particulars: primary mouse HSCs on collagen gels, NPY 0–100 nM, 0–48 h; Nep−/− vs WT. It is filed as cell-based. The method, boiled down:
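Primary HSCs were isolated from WT and Nep−/− mice and cultured at least one week until fully activated. 1 × 10^4 cells were embedded in 1 mg/mL collagen gels, in triplicate per group. […] Gel area was tracked from images taken at fixed camera distance over time, as % of initial surface; mean ± SEM, n = 3–6.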

The test system is the same in experiment [5]. In words: Western blot of ROCK, p-moesin and p-ERK in primary HSCs. Particulars: NPY 1 nM, 24 h, compared with WT cells. The format is cell-based. The method, boiled down:
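Primary HSCs from WT and Nep−/− mice were cultured at least one week until fully activated. They were seeded at 300,000 cells/well in DMEM with 20% FBS, and buffers were free of Zn and EDTA. […] Protein was read by western blot with GAPDH as loading control.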
(In general: A western blot detects proteins with antibodies after separation by electrophoresis.)

The test system of experiment [6] is primary HSCs from Nep−/− mice. The experiment in a line: Immunofluorescence and confocal microscopy of collagen I and αSMA. It is filed as cell-based, mouse. The note with it: full-length NPY, 24 h. The essentials: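 Primary Nep−/− HSCs, activated by at least one week of culture, were serum-starved 12 h. […] Cells were fixed in 4% paraformaldehyde and permeabilized with 1% Triton X-100, each 10 min at 37°C, then blocked 1 h in 1% BSA. Anti-collagen I (1:50) and anti-α-SMA (1:200) ran overnight at 4°C, secondaries (1:3000) 2 h, with DAPI counterstain. Confocal fluorescence was quantified from three independent experiments.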

The subject of experiment [7] is WT mice. In words: Intraperitoneal injection of NPYFL or its C-terminal fragments in WT mice. The note with it: i.p., 72 hours, n = 6/group. It is filed as in vivo, mouse.
Experiment [8] has as its system primary Nep−/− HSCs. The experiment in a line: Determination of cellular cAMP. The note with it: serum starved, full-length NPY 1 nM or mix of C-terminal fragments 30 μM, 30 min (methods), 24 h (Figure 4F), n = 3–4. It is filed as cell-based, mouse. The essentials: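 HSCs isolated from WT and Nep−/− mice were cultured at least one week (fully activated) in DMEM/20% FBS with penicillin-streptomycin, in Zn- and EDTA-free buffers. […] Competitive cAMP ELISA, normalised to total protein; mean ± SEM.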

As for `CCOC(=O)[C@H](C)C[C@@H](Cc1ccc(-c2ccccc2)cc1)NC(=O)CCC(=O)O` [sacubitril], in experiment [1], the “portal pressure, single components of Entresto” value is “Neither valsartan nor sacubitril were able to significantly reduce portal pressure”.

As to `CCCCC(=O)N(Cc1ccc(-c2ccccc2-c2nnn[nH]2)cc1)[C@H](C(=O)O)C(C)C` [valsartan], in experiment [1], the “portal pressure, single components of Entresto” value was “Neither valsartan nor sacubitril were able to significantly reduce portal pressure”.

Turning to `CCCCc1nc(Cl)c(CO)n1Cc1ccc(-c2ccccc2-c2nn[nH]n2)cc1` [losartan], in experiment [2], the “hepatic Col1a1 mRNA expression” value is listed as “significantly reduced” and the portal pressure result is recorded as “significantly reduced”.

Take `C[C@H](CS)C(=O)N1CCC[C@H]1C(=O)O` [captopril]: in experiment [2], the “hepatic Col1a1 mRNA expression” value is on record as “significantly reduced” and the portal pressure result is “significantly reduced”.

For Neuropeptide Y [NPY], in experiment [3] (Nep−/− HSCs), the “Col1a1 mRNA level” value is on record as “decreased” and the “Tgfβ1 mRNA level” value is “decreased”. In addition, the “Acta2 mRNA expression” value in experiment [3] (Nep−/− HSCs, compared with WT control) was “induced”. Further, in experiment [3] (WT HSCs), the “Col1a1 mRNA level” value is on record as “increased” and the “Tgfβ1 mRNA level” value is given as “increased”. Also, the “HSC contraction (decrease of gel surface)” value in experiment [4] is reported as “induced more HSC contraction”. For the same compound, in experiment [5], the “ROCK protein and p-moesin expression (western blot)” value was “increased further”. In addition, in experiment [6], the “αSMA expression (immunofluorescence)” value is “increased”. In experiment [7], the “hepatic Acta2 mRNA expression” value was “significantly induced”; the “hepatic mRNA expression of the main fibrotic markers, Col1a1 and Tgfβ1” value is given as “induced”; the portal pressure entry is “increase”. For the same compound, the “cAMP measurements (pmol cAMP per mg of total protein)” value in experiment [8] is “reduction”.
